Laboratory results as given in PMC2172834 (The Journal of Cell Biology, 2003).

B1: Bcl-w ΔC10 (C29S, A128E), His6-tagged recombinant (domain or fragment, UniProt Q92843 1-183, looked up)
chain: MATPASAPDTRALVADFVGYKLRQKGYVSGAGPGEGPAADPLHQAMRAAGDEFETRFRRTFSDLAAQLHVTPGSAQQRFTQVSDELFQGGPNWGRLVAFFVFGAALCAESVNKEMEPLVGQVQEWMVEYLETQLADWIHSSGGWAEFTALYGDGALEEARRLREGNWASVRTVLTGAVALGAL

Columns and labels:
[1] = system: endogenous Bcl-w in HeLa cells; assay: Drug-induced membrane association of endogenous Bcl-w, HeLa cells; assay type: cell-based; settings: 24 h, 1.0 μg/ml etoposide (VP16) or 10 nM staurosporine
Summary of the method: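 HeLa cells were harvested 24 h after 50 Jm−2 UV, 1.0 μg/ml etoposide or 10 nM staurosporine. Lysis was in HMKEE buffer (Hepes pH 7.2) with 250 mM sucrose and 0.025% digitonin, 10 min on ice. Pellet (13,000 rpm, 2 min, 4°C) was solubilised in RIPA. Soluble and pellet fractions were immunoblotted for endogenous Bcl-w.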

Bcl-w in FDC-P1 cells = assay: Damage-induced membrane association of Bcl-w, FDC-P1 cells; assay type: cell-based
Summary of the method: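 FDC-P1 or FD/FLAG–Bcl-w cells were given 100 nM staurosporine, 10 Gy γ irradiation or IL-3 withdrawal, in some runs with 50 μM zVAD.fmk. Cells were lysed in HMKEE/250 mM sucrose/0.025% digitonin for 10 min on ice. Pellet (13,000 rpm, 2 min, 4°C) and soluble fractions were separated. Pellet was RIPA-solubilised, with or without alkali treatment, and immunoblotted for Bcl-w.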

FDC-P1 cells = assay: Inhibition of apoptosis / cell survival; assay type: cell-based; settings: zVAD.fmk with death signals
[2] = target: T1, L94ABH3, 26-mer Bim BH3 peptide with L94A (mouse, L94A (stands in the printed letters)); assay: SPR
T1 peptide: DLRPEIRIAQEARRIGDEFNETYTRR

[3] = target: B1; assay: SPR
BimEL = assay: Coimmunoprecipitation of Bcl-w constructs with BimEL; assay type: binding; settings: 35S-labeled lysates, 293T cells
Bcl-w ΔC10 = target: T2, Bcl-w ΔC10 (Homo sapiens, UniProt Q92843, A128E/C29S); assay: Optical biosensor; assay type: binding
T2 sequence (Q92843 1-183 C29S/A128E limits assumed): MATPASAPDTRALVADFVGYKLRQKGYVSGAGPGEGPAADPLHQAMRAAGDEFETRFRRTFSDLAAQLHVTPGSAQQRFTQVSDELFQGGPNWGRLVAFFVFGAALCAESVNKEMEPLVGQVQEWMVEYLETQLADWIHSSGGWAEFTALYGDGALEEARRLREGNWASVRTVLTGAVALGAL

## COc1cc([C@@H]2c3cc4c(cc3[C@@H](O[C@@H]3O[C@@H]5CO[C@@H](C)O[C@H]5[C@H](O)[C@H]3O)[C@H]3COC(=O)[C@H]23)OCO4)cc(OC)c1O [etoposide]
[1]
  membrane association of endogenous Bcl-w: Damage signals trigger membrane association of endogenous Bcl-w in HeLa cells

## CN[C@@H]1C[C@H]2O[C@@](C)([C@@H]1OC)n1c3ccccc3c3c4c(c5c6ccccc6n2c5c31)C(=O)NC4 [staurosporine]
[1]
  membrane association of endogenous Bcl-w: Damage signals trigger membrane association of endogenous Bcl-w in HeLa cells
Bcl-w in FDC-P1 cells; FDC-P1 cells, 100 nM staurosporine
  membrane association of endogenous Bcl-w, alkali-resistant: damage signals induce membrane association resistant to alkali treatment

## zVAD.fmk
FDC-P1 cells
  delay of cell death: delayed cell death
Bcl-w in FDC-P1 cells; 50 μM zVAD.fmk plus death signals, FD/FLAG–Bcl-w cells
  recruitment of Bcl-w to the membrane fraction with caspase inhibitor: Bcl-w was still recruited into the membrane fraction in response to death signals

## B1
[2]
  fold reduction of binding against wtBH3: > 50 fold

## DLRPEIRIAQELRRIGDEFNETYTRR [wtBH3, 26-mer peptide spanning the BH3 domain of Bim]
[3]
  binding result: binds

B2: Wild-type Bcl-w: prosurvival Bcl-2 family protein, expressed FLAG-tagged (protein)
chain: MATPASAPDTRALVADFVGYKLRQKGYVCGAGPGEGPAADPLHQAMRAAGDEFETRFRRTFSDLAAQLHVTPGSAQQRFTQVSDELFQGGPNWGRLVAFFVFGAALCAESVNKEMEPLVGQVQEWMVAYLETQLADWIHSSGGWAEFTALYGDGALEEARRLREGNWASVRTVLTGAVALGALVTVGAFFASK
modifications: left off: FLAG, N-terminal, kept
BimEL
  binding to BimEL: interacts avidly with Bim

B3: BimLΔC27 (recombinant BimL lacking its COOH-terminal hydrophobic 27 amino acids) (domain or fragment, mouse, UniProt O54918-2 1-113, looked up)
chain: MAKQPSDVSSECDREGGQLQPAERPPQLRPGAPTSLQTEPQDRSPAPMSCDKSTQTPSPPCQAFNHYLSAMASIRQSQEEPEDLRPEIRIAQELRRIGDEFNETYTRRVFAND
[3]
  binding result: binds

B4: BimLΔC27: Purified recombinant BimL lacking its COOH-terminal hydrophobic 27 amino acids (protein)
chain: MAKQPSDVSSECDREGGQLQPAERPPQLRPGAPTSLQTEPQDRSPAPMSCDKSTQTPSPPCQAFNHYLSAMASIRQSQEEPEDLRPEIRIAQELRRIGDEFNETYTRRVFAND
modifications: left off: GST, end not stated, state not stated
Bcl-w ΔC10
  binding to Bcl-w: binds purified Bcl-w with high (nM) affinity
